Compound activity (PubChem BioAssay)
RGS4 block: human RGS4 inhibition | P49798 | HEK293 M3R/RGS4 inducible, Fluo-4 calcium flux; hits give high values; triggered by carbachol at its EC20 | B-score at 10 µM | 310,000 tested, 0.45% active | AID 463165;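 active = B-score, a plate-corrected calcium signal, over three deviations above library mean, with baseline fluorescence within five deviations of library mean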;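 also: RGS4 expression induced by doxycycline in cells with stable M3 receptor; B-score is computed from the integrated fluorescence ratio over baseline after carbachol; higher B-score means a larger calcium signal and so more RGS4 inhibition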
Target sequence (P49798 whole entry, looked up): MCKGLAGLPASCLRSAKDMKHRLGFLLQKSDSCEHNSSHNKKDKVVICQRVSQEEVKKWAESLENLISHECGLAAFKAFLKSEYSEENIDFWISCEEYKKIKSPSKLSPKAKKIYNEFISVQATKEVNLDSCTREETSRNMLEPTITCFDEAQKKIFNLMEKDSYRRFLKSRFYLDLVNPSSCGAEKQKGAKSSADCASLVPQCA
MrgX1 agonist: human MrgX1 receptor agonism, primary screen; 310,000 tested, 0.44% active; MrgX1-HEK293 cells, Fluo-4 calcium fluorescence, agonist mode; hits give high values; B-score at 10 µM;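 active = calcium response B-score plate-corrected fluorescence ratio at least 3 library SD, with starting fluorescence B-score inside 5 SD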
Target sequence (Q96LB2 whole entry, looked up): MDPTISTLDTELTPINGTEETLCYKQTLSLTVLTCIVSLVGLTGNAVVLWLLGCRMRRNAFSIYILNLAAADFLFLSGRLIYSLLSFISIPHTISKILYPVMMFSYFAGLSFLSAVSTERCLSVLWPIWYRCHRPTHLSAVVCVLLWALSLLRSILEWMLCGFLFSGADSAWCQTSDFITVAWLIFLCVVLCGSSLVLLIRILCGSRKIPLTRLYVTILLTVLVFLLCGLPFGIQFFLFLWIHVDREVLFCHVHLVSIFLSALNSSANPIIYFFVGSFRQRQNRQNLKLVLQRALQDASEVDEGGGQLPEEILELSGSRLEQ
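Assay system: stable human MrgX1 HEK293 cell line. Quantity: 15,000 cells per well. Schedule: cells plated overnight, dye loaded 0.5 h 37 °C, 0.5 h room temperature. Detection: Fluo-4 NW calcium-flux fluorescence, kinetic read. Read-out basis: peak-minus-minimum fluorescence over baseline, converted to B scores. Control set: positive and negative control wells on each plate.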
MrgX1 antag: blocks BAM8-22 activation of human MrgX1 receptor; AID 588676; MRGX1-HEK293 calcium flux, Fluo-4, BAM8-22 antagonism; hits give low values; Q96LB2; B-score at 10 µM; 310,000 tested, 1.3% active;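 active = calcium-response B-score plate-corrected more than 3 library SD below zero, starting fluorescence within 5 deviations, no agonist response on first addition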;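 also: peak minus trough fluorescence over baseline after final BAM8-22 challenge near maximal dose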
RGS4 pot: potentiators or activators of RGS4. HEK293 M3R/inducible RGS4, carbachol calcium flux Fluo4; hits give low values. B-score at 10 µM. 310,000 tested, 0.92% active. AID 463111;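 active = B-score of the integrated calcium signal more than 4 SD below the library mean, with starting fluorescence not abnormally high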;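 also: negative B-score means reduced calcium response which marks RGS4 activation or potentiation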
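Assay system: Inducible-RGS4 HEK293 cells carrying M3 receptor | Schedule: Compound preincubation 20 min at room temperature before agonist | Signal: Kinetic calcium fluorescence imaging with Fluo4-AM dye, 2 µM | Read-out basis: B score from integrated fluorescence ratio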
MrgX1 PAM: allosterically activates human MrgX1 receptor signaling; MrgX1-HEK293, Fluo-4 calcium flux, FDSS; hits give high values; B-score at 10 µM; 310,000 tested, 0.63% active; AID 588675;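 active = plate-corrected calcium response at least 3 library SD above typical, normal starting fluorescence, not activating the receptor alone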;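 also: compound read alongside a low EC10 to EC30 dose of BAM8-22 agonist; peak minus trough fluorescence over baseline measured at the second addition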
Of the large screens only hits and unclear results are named; the others gave an inactive call. Compounds with a hit are over-represented: about 3.5% of the library has one in this group of screens.

Cc1ccn2c(=O)nc(SCC(=O)NCCc3ccccc3)nc2c1	none
COc1ccc2oc(=N)c(C(=O)Nc3ccc(C)cc3)cc2c1	none
O=C(NC(=S)Nc1cccnc1Cl)c1ccc(Cl)cc1	MrgX1 PAM 9.5
O=C(COc1coc(CN2CCN(Cc3ccccc3)CC2)cc1=O)Nc1ccccc1	none
C/C(=C/CCC(C)C1CCC2(C)C3CCC4C(C)(C)C(=O)CCC4(C)C3=CCC12C)C(=O)O (stereo not drawn)	RGS4 pot -7.8 (no result: MrgX1 agonist, MrgX1 antag, MrgX1 PAM)
O=C(NCc1csc2ccccc12)Nc1cc(Cl)cc(Cl)c1	MrgX1 antag -4.57
CCn1ncc(/C=C/C(=O)NCc2cnn(C)c2C)c1C	none
O=C(COc1ccc(Cl)cc1Cl)Nc1ccccc1F	RGS4 pot -7.2
OC1(c2cccs2)CN(c2ccc(Cl)cc2)C2=[N+]1CCCS2 (stereo not drawn)	MrgX1 agonist 28
COc1c(O)c(=O)n2c3ccccc3c3ccnc1c32	MrgX1 PAM 37
CCNc1nc(NCC)nc(SCCOC(=O)c2ccccc2)n1	MrgX1 agonist 42.4
COc1ccc(OC)c(CNn2c(-c3ccccc3F)nc3ccccc3c2=O)c1	MrgX1 antag -4.78
COc1ccc2c(CC(=O)N[C@@H](Cc3ccccc3)C(=O)O)cc(=O)oc2c1	none
C=CCn1c(=O)/c(=C/c2ccc(O)cc2)s/c1=C(/C#N)c1nnc2n1CCCCC2	MrgX1 agonist 36 (no result: RGS4 block, RGS4 pot)
CCOc1cc(N2CCOCC2)c(OCC)cc1NC(=O)COC(=O)COc1cc(C)cc(C)c1	none
Cc1c(O)ccc(/C=N/Nc2nc(-c3cccnc3)nc3ccccc23)c1O	RGS4 pot -8.1
CCOC(=O)C1=C(O)c2ccccc2C(=O)/C1=C\c1ccc(CC)cc1	MrgX1 antag -6
CCN1C(=O)[C@H]2[C@@H](c3ccc(C)cc3)N3C(=O)N(c4cccc(Cl)c4)C(=O)[C@@]3(Cc3ccc(Cl)cc3)[C@H]2C1=O	none (no result: RGS4 block, RGS4 pot)
COc1cccc(/C=N/n2c(-c3cc(C)[nH]n3)n[nH]c2=S)c1O	none
O=C(CSC(=S)N1CCOCC1)Nc1ncc2c(n1)CC(c1ccco1)CC2=O (stereo not drawn)	none
CC(C)(C)C1CCc2c(sc(NC(=O)C3CC=CCC3C(=O)O)c2C#N)C1 (stereo not drawn)	none
CC(C)O/C(=N\S(=O)(=O)c1ccc(Cl)cc1)c1ccccc1	RGS4 pot -7.1
O=C(c1nc2ccccn2c1CNCCOc1cccnc1)N1CCOCC1	none
COC(=O)c1ccc(CN(C(C)=O)c2ccccc2)o1	RGS4 pot -7.3
O=C(NCCCN1CCOCC1)C(=O)N/N=C/c1c2ccccc2cc2ccccc12	RGS4 pot -9.24
Cc1ccc(C)c(N2CCN(C(=O)c3ccc(CS(=O)Cc4cccc(Cl)c4)o3)CC2)c1 (stereo not drawn)	RGS4 pot -8.7
Oc1ccc(Cl)cc1C1=NNC(c2cccs2)C1 (stereo not drawn)	MrgX1 antag -5.6
CCCOc1ccc(C(=O)N/N=C/c2ccc(-c3ccc(S(=O)(=O)Nc4ncccn4)cc3)o2)cc1	MrgX1 agonist 29
O=C(CSc1nnc(COc2ccc(Cl)cc2)o1)NC1CC2CCC1C2 (stereo not drawn)	MrgX1 antag -4.72
CCC(C(=O)NCc1ccco1)N(C(=O)CNS(=O)(=O)c1ccccc1)C1CCCCC1 (stereo not drawn)	none
O=C(c1ccc2[nH]c(=O)c(=O)[nH]c2c1)N1CCN(Cc2ccccc2)CC1	none
COc1ccccc1-c1cnn2c(NCc3ccccc3)cc(C)nc12	RGS4 pot -7.3
Cc1ccc(C(=O)/C=C/c2ccccc2)o1	MrgX1 agonist 27.6
Cc1cc(C)nc(NS(=O)(=O)c2ccc(N=Cc3c(C)[nH]n(-c4ccccc4)c3=O)cc2)n1	none
Cc1cccn2c(=O)c3cc(C#N)c(=NC(=O)c4ccccc4)n(Cc4ccco4)c3nc12	MrgX1 antag -4.87
COC(=O)Nc1ccc([N+](=O)[O-])cc1OC	MrgX1 antag -7.45
C[C@]12C(=O)N(c3ccc(C(F)(F)F)cc3)C(=O)N1[C@@H]1c3ccccc3OC[C@@H]1[C@H]2c1ccccc1	none
O=C(N/N=C/c1ccc(O)cc1)c1ccc(COc2cc(Cl)ccc2Cl)o1	MrgX1 antag -5.2
Cc1onc(-c2c(F)cccc2Cl)c1C(=O)N1CCc2ccccc2C1	none
Fc1ccc([C@@H]2CCNC[C@H]2COc2ccc3c(c2)OCO3)cc1	RGS4 pot -7.09
O=C(COc1cc(Cl)c(Cl)cc1Cl)Nc1ccc([N+](=O)[O-])cc1Cl	none
O=C1CCCN1CCCNc1ncnc2c1[nH]c1ccc(Cl)cc12	MrgX1 agonist 37
CCN(CC)C(=S)SCC(=O)Nc1ncc2c(n1)CC(C)(C)CC2=O	none
O=C(O)c1ccc(CNC(=O)c2ccc3c(c2)C(=O)N(Cc2cccnc2)C3=O)cc1	MrgX1 antag -4.9
Cc1ccc(-n2cc(CN3CCCN(C=O)CC3)c(-c3ccc(F)cc3)n2)cc1	MrgX1 PAM 11
O=C(OCCCOC(=O)c1ccc([N+](=O)[O-])o1)c1ccc([N+](=O)[O-])o1	none
CC(C)=CCC/C(C)=C/COc1ccc2ccc(=O)oc2c1	none
Cc1cc(/C=C2\SC(=S)N(Cc3ccco3)C2=O)c(C)n1-c1cccnc1	none (no result: MrgX1 agonist, MrgX1 antag, MrgX1 PAM)
Cc1cccc(-c2noc(Cc3ccccc3)n2)c1	MrgX1 antag -8.2
COC(=O)c1cc2occc2n1Cc1nc(-c2ccc(Cl)cc2)oc1C	RGS4 pot -7.2
Nc1cc(OCC(F)(F)F)cc([N+](=O)[O-])c1	none
O=C(NC12CC3CC(CC(C3)C1)C2)c1ccccc1	none
Cc1ccc(OC(C)C(=O)Nc2ccc(S(=O)(=O)Nc3nccs3)cc2)cc1 (stereo not drawn)	none
CN(Cc1ccccc1F)c1nc(-c2cccnc2)nc2ccccc12	RGS4 pot -14
CCCC1=Nc2cc(C(=O)N3CCN(c4ccccn4)CC3)ccc2Sc2ccc(C)cc21	RGS4 pot -7.5
O=C1NC(=S)S/C1=C\c1ccc2ccccc2c1	MrgX1 antag -4.9
O=C1S/C(=C/c2ccc(N3CCOCC3)o2)C(=O)N1Cc1c(F)cccc1Cl	MrgX1 PAM 9.4
Fc1ccc(N=c2ssnc2Cl)c(F)c1	MrgX1 agonist 35.2
CC1CCN(C(=O)COc2ncnc3ccccc23)CC1	none
COc1ccc(Cl)cc1NC(=O)CN(C)C(=O)Cc1ccc2c(c1)CCC2	none
CC(C)COc1cccc(-c2cc(C(=O)N/N=C/c3ccncc3)c3ccccc3n2)c1	RGS4 pot -7.4
Cc1ccc(C(C)C)c(OCC(=O)NCC(c2cccs2)N2CCOCC2)c1 (stereo not drawn)	MrgX1 agonist 28
CCCCCCCc1n[nH]c(=S)n1Cc1ccccc1	none
CCc1nc2nc(C)c(NS(=O)(=O)c3ccc(Cl)cc3)c(=O)n2[nH]1	none
COc1ccc(C(C)=O)cc1CSCc1cc(C(C)=O)ccc1OC	none
COc1ccccc1Nc1nnc(SCc2cc(=O)n3cc(C)ccc3n2)s1	none
CC1CCC(NC(=O)C2COc3ccccc3O2)CC1 (stereo not drawn)	none
